Data: the RNAGym collection of RNA variant scans (doi:10.1126/science.aae0568)
Fewer inactive variants are shown than the library holds.

B1: tRNA (parent)
chain: GUUCCGUUGGCGUAAUGGUAACGCGUCUCCCUCCUAAGGAGAAGACUGCGGGUUCGAGUCCCGUACGGAACG

Variants of: B1
Assay: yeast fitness relative to wild type (ratio to wild type); higher = fitter; tRNA-Arg(CCU), competitive growth, 37 C, YPD
Method in brief: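 A pool of Saccharomyces cerevisiae strains, each with a tRNA-Arg(CCU) gene variant at the native genomic locus, was competed in YPD at 37°C for 24 hours across six parallel replicates. The variants had been chemically synthesised at a 3% per-site mutation rate over 69 sites, and gene amplicons before and after competition were read by 100-nucleotide paired-end sequencing. Darwinian fitness relative to wild type rested on changes in genotype frequencies. Genotypes required ≥ 100 starting reads, and estimates < 0.5 were set to 0.5.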

Variant | yeast fitness
GUUCCGUUGGCGUAAUGGUAAACCGUCUCCCUCUUGAGGUGAAGACUGCGGGUUCGAGUCCCAUACGGAACG | ≤ 0.5
GUUCCGUUGGCGUAAUGGUAAAGCAUCUCCCUCCUAAGGAGAAGACUGCGGGUUCGAGUCCCGUACGGUACG | 0.793
GUUCCGUUGGCGUAAUGGUAAAGCGUCUCCCUCCUAAGGAGAAGACUGCGGGUUCGAGUCUCGUACGGAACG | 0.864
GUUCCGUUGGCGUAAUGGUAAAGCGUCUCCCUCCUAAGGAGAAGAAUGCGGGUUCGAGUCCCGUACGGAACG | 0.83
GUUCCGUUGGCGUAAUGGUAAAGCGUCUCCCUCCUAAGCAGAUGACUGCGGGCUCGAGUCCCGUACGGAACG | 0.723
GUUCCGUUGGCGUAAUGGUAAAGCGUCUCCCUCCUAAGGAAAAGACUGCAGGUUCGAGUCCCGUACGGAACG | ≤ 0.5
GUUCCGUUGGCGUAAUGGUAAAGCGUCUCCCUACUUAGGAGAAGACUACGGGUUCGAGUCCGGUACGGAACG | 0.524
GUUCCGUUGGCGUAAUGGUAAAGCGUCUCCCUACUAUGGAGAAGACUGCGGGUUCGAGUCCCGUACGGAACG | ≤ 0.5
GUUCCGUUGGCGUAAUGGUAAAGCGUCUUCCUCCUAAGGAGAAGACUGCGGGUUCGAGUCCCGUAGGGAACG | ≤ 0.5
GUUCCGUUGGCGUAAUGGUAAAGCGUCUCACUUCUAAGGAGAAGACUGCGGGUUCGAGUCGUGUACGGAACG | ≤ 0.5
GUUCCGUUGGCGUAAUGGUAAAGCGUCUCCGUCCUAAGGAGAAGAAUGUGGGUUCGAGUCCCGUACGGAACG | ≤ 0.5
GUUCCGUUGGCGUAAUGGUAAAGCCUCUCCCUCCUAAGGAGAAGACUGCGGGUUCGAGUCCCGUACGGAACG | 1.05
GUUCCGUUGGCGUAAUGGUAAAGCGUCUGCCUCCUAAGGAGAAGACUGCGGGUUCGAGUCCCGUACGGAACG | 0.55
GUUCCGUUGGCGUAAUGGUAAAGCGUCUGCCUCCUAAGGAGAAGACUGCGGGUUCGAGUCCAGUACGGUACG | ≤ 0.5
GUUCCGUUGGCGUAAUGGUAAAACGUCUCCCUUGUAAGGAGAAGACUGCGAGUUCGAGUCCCGUACGGAACG | ≤ 0.5
GUUCCGUUGGCGUAAUGGUAAACCGUCUCCCUCUUGAGGUGAAGACUGCGGGUUCGAGUCCCGUACGGAACG | 0.548
GUUCCGUUGGCGUAAUGGUAAAGCGUCUUCCUCCUAAGGAGAAGACUGCGGGUUCGAGUCCCGUACGGUACG | 0.592
GUUCCGUUGGCGUAAUGGUAAAGCGUCUCCUUCCUAAGGAGAAGGCUGCGGGUUCGAGUCCCGUACGGAACG | 0.667
GUUCCGUUGGCGUAAUGGUAAAGCGUCUCACUCCUAAGGAGAAGACUGCGGGUCGGAGUCCCGUACGGAACG | ≤ 0.5
GUUCCGUUGGCGUAAUGGUAAAGCGUCUCCCUGCUAAGGAGAAGACUGCGGGUUCGAGUACCGUAGGGAACG | ≤ 0.5
GUUCCGUUGGCGUAAUGGUAAAGCAUCUCCGUCCUAAGGAGAAGACUCCGGGUUCGAGUCCCGUACGGAACG | ≤ 0.5
GUUCCGUUGGCGUAAUGGUAAAGCGUCUCCGUCCAAAGGAGAAGACUGCGGGUUCGAGUCCCGUACGGAACG | 0.558
GUUCCGUUGGCGUAAUGGUAAAGCGUCUCCCUACUUAGGAGAAGACUGCGGGAACGAGUCCCGUACGGAACG | 0.551
GUUCCGUUGGCGUAAUGGUAAAGCGUCUCCCUCCUAAGGAGAAGACUGCGGGUUUGAGUCCCGUUCGGAACG | ≤ 0.5
GUUCCGUUGGCGUAAUGGUAAAGCGUCUCCCUCUGAAGGAGAAGACUGCGGGUUCGAGUCUCGUACGGAACG | ≤ 0.5

Variant | yeast fitness
GUUCCGUUGGCGUAAUGGUAAAGCGUCUCCCUGCUAAGGAGACGACUGCGGGUUCGAGUCCCGCACGGAACG | 0.534
GUUCCGUUGGCGUAAUGGUAAAGCGUCUCCUUCCUAAGGAGAAGACUGCGGGUUCGAGUCCCGUACGCAACG | 0.561
GUUCCGUUGGCGUAAUGGUAAAGCAUCUCCCUCCUAAGGAGAAGACUGCGGGUUCGAGUCCCGUACGAAACG | 0.676
GUUCCGUUGGCGUAAUGGUAAACCGUCUCUCUCCUAAGGAGAAGACUGCGGGUUCGAGUCCCGUAGGGAACG | ≤ 0.5
GUUCCGUUGGCGUAAUGGUAAAGCGUCUCCCUCCUAAGGACAAGACUGCGGGCUCGAGUCCCGUACGGAACG | 0.656
GUUCCGUUGGCGUAAUGGUAAAGCGUCUCCCUCAUAAGGAGAAGACUGCGGGUUCCAAUCACGUACGGAACG | 0.597
GUUCCGUUGGCGUAAUGGUAAAGCGUCUCCCUCGUAAGGAGAAGACUGCGGGUUCGAGUCCCGUACGGAACG | 0.686
GUUCCGUUGGCGUAAUGGUAAAGCGUCUCCCUCUUAAGGAGAAGACUGCGGGUUCGAGUCCCGUACGGAACG | 0.761
GUUCCGUUGGCGUAAUGGUAAAGCCUCUCCCUCCUAAGGCGAAGACUGCGGGUUCGAGUCCCGUACGGAACG | 0.59
GUUCCGUUGGCGUAAUGGUAAAACGUCUCCCUUGUAAGGAGAAGACUGCGGGUUUGAGUCCCGUACGGAACG | ≤ 0.5
GUUCCGUUGGCGUAAUGGUAAAGCGUCUCCCUCCUAAGGAGAAGACUGCGGGUUCGAGUCCCGUAUGGAACG | 0.982
GUUCCGUUGGCGUAAUGGUAAAACGUCUCCCUUGUAAGGAGAAGACUGCGGGUUCGAGUCCCGUACCGCACG | ≤ 0.5
GUUCCGUUGGCGUAAUGGUAAAGCGUCUGCCUCGUAAGGAGCAGACUGCGGGUUCGAGUCCGGUACGGAACG | ≤ 0.5
GUUCCGUUGGCGUAAUGGUAAAGCGUCUCCCUCCUAAGGAGAAGACUGCGGGUUCGAGUCCCGUAAAGAACG | ≤ 0.5
GUUCCGUUGGCGUAAUGGUAAAGCGUCUCCCUCGUACGGAGAAGACUGCGGGUUCGAGUCCCGUACGGAACG | ≤ 0.5
GUUCCGUUGGCGUAAUGGUAAAACGUCUCCCUUCUAAGGAGUAGACUGCGGGUUCGAGUCCCGUACGGAACG | ≤ 0.5
GUUCCGUUGGCGUAAUGGUAAAGCGUCUCCCUCCUAAGGAGAAGAUUGGGGGUUCGAGUCCCGUACGGAACG | 0.527
GUUCCGUUGGCGUAAUGGUAAAGCGUCUCCCUCCUAAGGAGAAGACUAUACGUUCGAGUCCCGUACGGACCG | ≤ 0.5
GUUCCGUUGGCGUAAUGGUAAAGCCUCUCCCUCCUAAGGAGAAGACUGCGGGUUCGAGUCCCAUACGGAACG | 0.622
GUUCCGUUGGCGUAAUGGUAAAGCGUCUCUCUCGUAAGGAGAAGACUGCGGGUUCGAGUCCCGUACGGAUCG | ≤ 0.5
GUUCCGUUGGCGUAAUGGUAAAGCGUCUCGCUCCUAAGGAGAAGACUGCGGGUUCGAGUCCCGUACGGAACG | 0.636
GUUCCGUUGGCGUAAUGGUAAAGCGUCUCUCUCCUAAGGAGAAGACUGCGGGUUCGAGUCCCGUACGGAACG | 0.647
GUUCCGUUGGCGUAAUGGUAAAGCGUCUUCCUCCUAAGGAGAAGACUGUGGGUUCGAGUCCCGUACGGAACG | 0.622
GUUCCGUUGGCGUAAUGGUAAAGCGUCUCCCUACUAAGGAGAAGACUGCGGGUUCGAGUACCGUACGGAACG | 0.642
GUUCCGUUGGCGUAAUGGUAAAGCGUCUCCCUCCUAAGGAGAAGAGUGCGGGUUCGAGUCCCGUACGGACCG | 0.57

Variant | yeast fitness
GUUCCGUUGGCGUAAUGGUAAAACGUCUCCCUCUUAAGGAGAAGACUGCGGGUUCGCGUCCCGUAUGGCACG | 0.548
GUUCCGUUGGCGUAAUGGUAAAGCGUCUCAUUCCUAAGGAGAAGACUGCGGGUUCGAGUCCCGUACGCAACG | ≤ 0.5
GUUCCGUUGGCGUAAUGGUAAAGCGUCUCCGUCCUAACGAGAGGACUGCGGGUUCGAGUCCCGUACGGAACG | ≤ 0.5
GUUCCGUUGGCGUAAUGGUAAAGCGUCUUCCUGCUAAGGAGAAGAUUGCGGGUUCGAGUCCUGUACGGAACG | ≤ 0.5
GUUCCGUUGGCGUAAUGGUAAAGCGUCUCCAUCCUAAGGAGAAGACUGCGGGUUCGAGUCCCGUACGGAACG | 0.789
GUUCCGUUGGCGUAAUGGUAAAGCAUUUCCCUCCUAAGGAGACAACUGCGGGUUCGAGUCCCGUACGGAACG | ≤ 0.5
GUUCCGUUGGCGUAAUGGUAAAGCCUCUCCCUCCUAAGGAGAAGACUGCGGGUUCGAGUCCAGUACGGAACG | 0.559
GUUCCGUUGGCGUAAUGGUAAAGCGUCUCCCUCCUAAGGAGAAGACUGUGGGUUCGAGUCCCGUACGGAACG | 1.13
GUUCCGUUGGCGUAAUGGUAAAGCGUCUCCCUCCUAAGGAGAAGACUGGGGGUUCGAGUCCCGUACGGAACG | 0.646
GUUCCGUUGGCGUAAUGGUAAAGCGUCUCCCUCCUAAGGAGAAGACUGAGGGUUCGAGUCCCGUACGGAACG | 0.669
GUUCCGUUGGCGUAAUGGUAAAGCGUCUCCCUCCUAAGGAGAAGACUGCGGGUUCGAGUCCUGUACGGAACG | 0.935
GUUCCGUUGGCGUAAUGGUAAAGCAUCUCCCUCCUAAGGAGAAGACUACGGGUUCGAGUCGCGUACGGAACG | ≤ 0.5
GUUCCGUUGGCGUAAUGGUAAAACGUCUCCCUUGUAAGGAGAAGACUGCGGGUUCGAGUACCGUACGGAACG | ≤ 0.5
GUUCCGUUGGCGUAAUGGUAAACCGUCUCCCUCCUAAGGAGAAGACUGCGGGUUCGAGUCCCGUACUGAACG | ≤ 0.5
GUUCCGUUGGCGUAAUGGUAAAGCGUCUCCCUGCUAAGGAGAAGACUGCGGGUUCGAGUCCCGUACGGAACG | 0.701
GUUCCGUUGGCGUAAUGGUAAAGCGUCUCCCUACUAAGGAGAAGACUGCGGGUUCGAGUCCCGUACGGAACG | 0.718
GUUCCGUUGGCGUAAUGGUAAAGCGUCUCCCUGCUAAGGAGACGACUGCGGGUUAGAGUCCUGUACGGAACG | ≤ 0.5
GUUCCGUUGGCGUAAUGGUAAAGCGUCUCCCUCCUAAGGAGAAGACUGCGGGUUCGAGUCCUGUCCGGAACG | 0.663
GUUCCGUUGGCGUAAUGGUAAAGCGUCUUCCUCCUAAGGAGAAGACUGCGGGUUCAAGUGCCGUACGGAACG | ≤ 0.5
GUUCCGUUGGCGUAAUGGUAAAGCGUCUGCCUCCUAACGAGAAGACUGCGGGUUCGAGUCCCGUUCGGAACG | ≤ 0.5
GUUCCGUUGGCGUAAUGGUAAAGCGUCUCCCUACUUAGGAGAAGACUGCGGGUUCGAGUCCCGUACGGAACG | ≤ 0.5
GUUCCGUUGGCGUAAUGGUAAAGCGUCUCCCUGCUAGGGAGAAGACUGCGGGUUCGAGUCCCGUACGGAACG | ≤ 0.5
GUUCCGUUGGCGUAAUGGUAAACCGUCUCCCGCCUAAGGAGAAGACUGCGGGUUCGAGUCCCGUAGGGAACG | ≤ 0.5
GUUCCGUUGGCGUAAUGGUAAAGCGUCUCCCUGCUAAGGAGACGACUGCGGGUUCGAGUCCCGUACGGCACG | ≤ 0.5
GUUCCGUUGGCGUAAUGGUAAAGCGUCUCCCUCCUAAGGAGAAGACUCCGGGUUCGAGUCCCGUACGGAACG | 0.851
